Results of several laboratories.
Each line is one published result; the experiments were not run side by side.
Effect on: cell growth or viability

Structure (SMILES) | cell line | method | time | endpoint | result
C=CC(=O)N1CCN(c2nc(=O)n(-c3c(C)ccnc3C(C)C)c3nc(-c4c(O)cccc4F)c(F)cc23)[C@@H](C)C1 | SW1573 | ATP luminescence | – | IC50 | > 10 µM
O=C(O)c1cccnc1Nc1cccc(C(F)(F)F)c1 | NCI-H23 | SRB | 48 h | GI50 | > 30 µM
Cc1noc2c1-c1ccccc1C(c1ccc(Cl)cc1)=N[C@H]2CC(N)=O | MOLM-13 | ATP luminescence | 72 h | IC50 | 0.474 µM
CNC(=O)c1cc(Oc2ccc(NC(=O)Nc3ccc(Cl)c(C(F)(F)F)c3)cc2)ccn1 | NCI-H23 | MTT | 72 h | IC50 | 4.25 µM
COc1cc2nc(N3CCN(C(=O)c4ccco4)CC3)nc(N)c2cc1OC | C6661 | MTT | 48 h | IC50 | 27.4 µM
C=CC(=O)c1cccnc1Nc1cc(C(F)(F)F)ccc1OCc1ccccc1 | NCI-H23 | SRB | 48 h | GI50 | 16.5 µM
O=C(NO)c1ccc(CNc2nc3cccc(-c4ccc5c(c4)OCO5)n3n2)cc1 | NCI-H23 | SRB | – | GI50 | 0.66 µM
C=CC(=O)c1cccnc1Nc1cc(C(F)(F)F)ccc1OC | NCI-H23 | SRB | 48 h | GI50 | 6.67 µM
C=CC(=O)NC1CCN(c2ncc3ncnc(Nc4ccc(Oc5ccc6c(c5)ncn6C)c(C)c4)c3n2)CC1 | SNU-601 | – | – | EC50 | 4.22 nM
C[C@@H]1CC2=C(CN1Cc1cccc(C#N)c1)C(=O)N(Cc1ccc(Br)cc1)C1=NCCN12 | MOLM-13 | MTS | – | IC50 | 0.00793 µM
Cc1c(C(=O)O)ccc2c3n(nc12)[C@@H]1[C@H](C3)N(CC2CC2)[C@@]2(C(=O)Nc3cc(Cl)ccc32)[C@H]1c1cccc(Cl)c1F | Rh18 | – | – | GI50 | 0.00023 µM
Cc1cc(/C=C/C#N)cc(C)c1Nc1ccnc(Nc2ccc(C#N)cc2)n1 | C6661 | MTT | 48 h | IC50 | 4.67 µM
